Results reported in ChEMBL document CHEMBL5537160, “Design, Synthesis, Pharmacology, and In Silico Studies of (1S,2S,3S)-2-((S)-Amino(carboxy)methyl)-3-(carboxymethyl)cyclopropane-1-carboxylic Acid (LBG30300): A Picomolar Potency Subtype-Selective mGlu2 Receptor Agonist” (J Med Chem, 2024).
Activity calls are given as the source filed them. The rule behind the calls is not given here.

Legend:
[1] = Cmax in C57BL/6 mouse brain at 100 mg/kg, po by LC-MS/MS analysis; format: ADME, organism-based
[2] = Half life in C57BL/6 mouse brain at 100 mg/kg, po by LC-MS/MS analysis; format: ADME, organism-based
[3] = Cmax in CSF of C57BL/6 mouse at 100 mg/kg, po by LC-MS/MS analysis; format: ADME, organism-based, Cerebrospinal fluid
[4] = target: T1, Metabotropic glutamate receptor 3 (Rattus norvegicus, UniProt P31422); test: Agonist activity at rat mGlu3; format: functional
[5] = target: T1, Metabotropic glutamate receptor 3; test: Agonist activity at SNAP tagged rat mGlu3 transfected HEK293 cells preincubated with antagonist LY-341495 followed by compound addition by TR-FRET assay; format: functional, cell-based
[6] = Half life in C57BL/6 mouse plasma at 100 mg/kg, po by LC-MS/MS analysis; format: ADME, organism-based
[7] = Cmax in C57BL/6 mouse plasma at 100 mg/kg, po by LC-MS/MS analysis; format: ADME, organism-based
[8] = Unbound brain to plasma concentration ratio in C57BL/6 mouse at 10 mg/kg, iv […] by LC-MS/MS analysis; format: ADME, organism-based; conditions: read-out: K(p,uu,brain)
[9] = species on record: Rattus norvegicus; test: Selectivity ratio of EC50 for rat mGlu3 to EC50 for rat Glu2
[10] = Cmax in C57BL/6 mouse plasma at 10 mg/kg, iv measured after 4 hrs by LC-MS/MS analysis; format: ADME, organism-based
Summary of the method: (§1)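 Mice given a single 10 mg/kg IV dose; plasma and brain concentrations sampled at 0.25, 1.0 and 4.0 h, means ± error per timepoint.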

[11] = Half life in C57BL/6 mouse plasma at 10 mg/kg, iv by LC-MS/MS analysis; format: ADME, organism-based; summary of the method: as §1
[12] = target: T2, Metabotropic glutamate receptor 2 (Rattus norvegicus, UniProt P31421); test: Agonist activity at SNAP tagged rat mGlu2 transfected HEK293 cells preincubated with antagonist LY-341495 followed by compound addition by TR-FRET assay; format: functional, cell-based
[13] = target: Metabotropic glutamate receptor 8 (Rattus norvegicus, UniProt P70579); test: Agonist activity at rat mGlu8 transfected in HEK293 cells co-transfected with chimeric Gqi9 incubated for 30 mins by IP-one HTRF assay; format: functional, cell-based
Summary of the method: (§2)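 Rat group II/III receptor co-electroporated into HEK293 with chimeric Gqi9 and EAAC1 transporter, serum-free medium ≥2 h pre-assay. At 24 h post-transfection, Krebs wash, then 30 min compound exposure with 50 mM LiCl. IP1 accumulation quantified by HTRF kit, at least duplicate runs, mean of 2–5 experiments.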

[14] = target: T1, Metabotropic glutamate receptor 3; test: Agonist activity at rat mGlu3 transfected in HEK293 cells co-transfected with chimeric Gqi9 incubated for 30 mins by IP-one HTRF assay; format: functional, cell-based
[15] = Cmax in C57BL/6 mouse brain at 10 mg/kg, iv measured after 1 hrs by LC-MS/MS analysis; format: ADME, organism-based; summary of the method: as §1
[16] = species on record: Rattus norvegicus; test: Selectivity ratio of EC50 for SNAP tagged rat mGlu3 to EC50 for SNAP tagged rat mGlu2
Summary of the method: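 Ratio of EC50 at SNAP-tagged rat mGlu3 to mGlu2, both measured by TR-FRET conformational assay in HEK293 after LY341495 preincubation and washing; Lumi4-Tb/Green labeling, 337 nm excitation, 620/520 nm emission.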

[17] = Cmax in C57BL/6 mouse plasma at 10 mg/kg, iv measured after 1 hr by LC-MS/MS analysis; format: ADME, organism-based; summary of the method: as §1
[18] = target: Metabotropic glutamate receptor 2 (Rattus norvegicus) (UniProt P31421); test: Antagonist activity at rat mGlu2 transfected in HEK293 cells co-transfected with chimeric Gqi9 incubated for 30 mins by IP-one HTRF assay; format: functional, cell-based
[19] = target: Metabotropic glutamate receptor 5 (Rattus norvegicus, UniProt P31424); test: Agonist activity at rat mGlu5 transfected in HEK293 cells by IP-one HTRF assay; format: functional, cell-based
Summary of the method: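 HEK293 cells transiently electroporated with rat receptor plasmid plus the high-affinity Glu transporter EAAC1. Cells were grown in DMEM with 10% FBS and seeded on polyornithine-coated wells at 150 000 cells/well. Medium was switched to serum-free Glutamax DMEM ≥2 h before assay. At 24 h cells were washed in Krebs buffer and stimulated 30 min with agonist plus 50 mM LiCl. IP1 read by IP-One HTRF; ≥ duplicates.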

[20] = target: T2, Metabotropic glutamate receptor 2; test: Agonist activity at rat mGlu2 transfected in HEK293 cells co-transfected with chimeric Gqi9 incubated for 30 mins by IP-one HTRF assay; format: functional, cell-based; summary of the method: as §2
[21] = target: Metabotropic glutamate receptor 7 (Rattus norvegicus, UniProt P35400); test: Agonist activity at rat mGlu7 transfected in HEK293 cells co-transfected with chimeric Gqi9 incubated for 30 mins by IP-one HTRF assay; format: functional, cell-based; summary of the method: as §2
[22] = target: Metabotropic glutamate receptor 4 (Rattus norvegicus) (UniProt P31423); test: Antagonist activity at rat mGlu4 transfected in HEK293 cells co-transfected with chimeric Gqi9 incubated for 30 mins by IP-one HTRF assay; format: functional, cell-based; summary of the method: as §2
[23] = target: Metabotropic glutamate receptor 5 (Rattus norvegicus) (UniProt P31424); test: Antagonist activity at rat mGlu5 transfected in HEK293 cells by IP-one HTRF assay; format: functional, cell-based
Summary of the method: (§3)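 HEK293 cells transiently electroporated with rat receptor plasmid plus EAAC1 Glu transporter, plated 150 000 cells/well on polyornithine, serum-free Glutamax DMEM ≥2 h before assay. At 24 h, washed in Krebs buffer and stimulated 30 min with compound in 50 mM LiCl. IP1 read by HTRF, at least duplicates, EC50 from 2–5 experiments.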

[24] = target: Metabotropic glutamate receptor 4 (Rattus norvegicus, UniProt P31423); test: Agonist activity at rat mGlu4 transfected in HEK293 cells co-transfected with chimeric Gqi9 incubated for 30 mins by IP-one HTRF assay; format: functional, cell-based; summary of the method: as §2
[25] = target: Metabotropic glutamate receptor 3 (Rattus norvegicus) (UniProt P31422); test: Antagonist activity at rat mGlu3 transfected in HEK293 cells co-transfected with chimeric Gqi9 incubated for 30 mins by IP-one HTRF assay; format: functional, cell-based
[26] = Cmax in C57BL/6 mouse plasma at 10 mg/kg, iv measured after 0.25 hrs by LC-MS/MS analysis; format: ADME, organism-based; summary of the method: as §1
[27] = Cmax in C57BL/6 mouse brain at 10 mg/kg, iv measured after 0.25 hrs by LC-MS/MS analysis; format: ADME, organism-based; summary of the method: as §1
[28] = target: Metabotropic glutamate receptor 6 (Rattus norvegicus) (UniProt P35349); test: Antagonist activity at rat mGlu6 transfected in HEK293 cells co-transfected with chimeric Gqi9 incubated for 30 mins by IP-one HTRF assay; format: functional, cell-based; summary of the method: as §2
[29] = Cmax in C57BL/6 mouse brain at 10 mg/kg, iv measured after 4 hrs by LC-MS/MS analysis; format: ADME, organism-based; summary of the method: as §1
[30] = target: Metabotropic glutamate receptor 8 (Rattus norvegicus) (UniProt P70579); test: Antagonist activity at rat mGlu8 transfected in HEK293 cells co-transfected with chimeric Gqi9 incubated for 30 mins by IP-one HTRF assay; format: functional, cell-based; summary of the method: as §2
[31] = target: Metabotropic glutamate receptor 6 (Rattus norvegicus, UniProt P35349); test: Agonist activity at rat mGlu6 transfected in HEK293 cells co-transfected with chimeric Gqi9 incubated for 30 mins by IP-one HTRF assay; format: functional, cell-based; summary of the method: as §2
[32] = target: Metabotropic glutamate receptor 1 (Rattus norvegicus, UniProt P23385); test: Agonist activity at rat mGlu1 transfected in HEK293 cells by IP-one HTRF assay; format: functional, cell-based; summary of the method: as §3
[33] = target: T2, Metabotropic glutamate receptor 2; test: Agonist activity at SNAP tagged rat mGlu2 transfected HEK293 cells by TR-FRET assay; format: functional, cell-based
[34] = target: Metabotropic glutamate receptor 7 (Rattus norvegicus) (UniProt P35400); test: Antagonist activity at rat mGlu7 transfected in HEK293 cells co-transfected with chimeric Gqi9 incubated for 30 mins by IP-one HTRF assay; format: functional, cell-based; summary of the method: as §2
[35] = target: Metabotropic glutamate receptor 1 (Rattus norvegicus) (UniProt P23385); test: Antagonist activity at rat mGlu1 transfected in HEK293 cells by IP-one HTRF assay; format: functional, cell-based; summary of the method: as §3

T1 sequence (P31422 whole entry): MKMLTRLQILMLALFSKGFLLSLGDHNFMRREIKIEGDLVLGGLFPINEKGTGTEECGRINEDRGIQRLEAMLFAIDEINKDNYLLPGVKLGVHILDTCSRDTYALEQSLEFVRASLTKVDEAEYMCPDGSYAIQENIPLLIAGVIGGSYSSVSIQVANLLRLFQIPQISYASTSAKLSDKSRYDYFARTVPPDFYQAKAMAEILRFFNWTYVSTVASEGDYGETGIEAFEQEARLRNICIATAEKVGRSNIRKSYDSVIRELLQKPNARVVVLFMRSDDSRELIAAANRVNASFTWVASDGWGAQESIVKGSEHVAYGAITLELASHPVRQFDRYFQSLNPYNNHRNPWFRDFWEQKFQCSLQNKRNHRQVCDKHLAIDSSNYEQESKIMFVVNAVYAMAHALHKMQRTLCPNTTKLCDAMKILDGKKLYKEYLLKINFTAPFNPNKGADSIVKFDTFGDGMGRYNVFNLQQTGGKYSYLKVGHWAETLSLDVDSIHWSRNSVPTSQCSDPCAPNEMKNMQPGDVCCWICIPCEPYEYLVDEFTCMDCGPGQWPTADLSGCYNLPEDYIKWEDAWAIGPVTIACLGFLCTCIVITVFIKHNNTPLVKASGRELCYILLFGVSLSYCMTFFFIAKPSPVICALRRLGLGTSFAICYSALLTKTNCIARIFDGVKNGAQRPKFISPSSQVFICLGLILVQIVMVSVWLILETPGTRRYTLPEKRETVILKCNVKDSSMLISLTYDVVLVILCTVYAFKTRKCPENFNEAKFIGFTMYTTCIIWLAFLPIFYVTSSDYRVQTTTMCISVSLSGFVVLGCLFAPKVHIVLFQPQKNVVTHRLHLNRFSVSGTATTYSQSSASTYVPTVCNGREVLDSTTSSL
Metabotropic glutamate receptor 5 (Rattus norvegicus), sequence (P31424 21-1203 limits assumed): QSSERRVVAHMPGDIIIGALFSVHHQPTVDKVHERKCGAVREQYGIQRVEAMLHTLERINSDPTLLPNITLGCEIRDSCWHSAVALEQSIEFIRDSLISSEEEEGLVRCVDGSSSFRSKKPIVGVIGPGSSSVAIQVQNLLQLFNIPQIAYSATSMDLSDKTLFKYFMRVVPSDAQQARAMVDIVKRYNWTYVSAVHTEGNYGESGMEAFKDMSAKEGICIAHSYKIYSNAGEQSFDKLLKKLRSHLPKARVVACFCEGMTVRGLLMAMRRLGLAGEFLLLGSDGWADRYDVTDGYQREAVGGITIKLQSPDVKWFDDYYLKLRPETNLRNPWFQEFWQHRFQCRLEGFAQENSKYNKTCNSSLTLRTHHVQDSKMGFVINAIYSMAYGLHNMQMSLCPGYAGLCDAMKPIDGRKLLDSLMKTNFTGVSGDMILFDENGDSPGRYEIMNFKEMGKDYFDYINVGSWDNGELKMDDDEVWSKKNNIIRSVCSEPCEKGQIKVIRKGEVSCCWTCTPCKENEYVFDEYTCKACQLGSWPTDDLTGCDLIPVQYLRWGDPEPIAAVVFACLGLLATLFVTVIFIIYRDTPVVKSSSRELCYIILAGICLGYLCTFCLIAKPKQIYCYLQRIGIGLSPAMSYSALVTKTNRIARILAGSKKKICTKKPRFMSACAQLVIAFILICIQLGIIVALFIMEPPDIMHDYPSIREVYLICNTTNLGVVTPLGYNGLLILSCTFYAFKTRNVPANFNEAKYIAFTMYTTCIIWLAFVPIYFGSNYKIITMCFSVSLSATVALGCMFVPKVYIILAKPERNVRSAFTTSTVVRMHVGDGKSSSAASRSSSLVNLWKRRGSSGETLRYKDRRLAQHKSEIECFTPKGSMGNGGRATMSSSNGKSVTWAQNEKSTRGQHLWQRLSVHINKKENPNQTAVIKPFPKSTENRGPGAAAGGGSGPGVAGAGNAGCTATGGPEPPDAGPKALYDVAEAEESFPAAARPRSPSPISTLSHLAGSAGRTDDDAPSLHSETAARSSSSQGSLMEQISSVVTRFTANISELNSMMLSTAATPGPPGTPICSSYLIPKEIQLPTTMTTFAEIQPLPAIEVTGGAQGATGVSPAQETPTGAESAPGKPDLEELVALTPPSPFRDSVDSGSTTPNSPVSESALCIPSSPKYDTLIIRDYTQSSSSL
Metabotropic glutamate receptor 6, sequence (P35349 whole entry): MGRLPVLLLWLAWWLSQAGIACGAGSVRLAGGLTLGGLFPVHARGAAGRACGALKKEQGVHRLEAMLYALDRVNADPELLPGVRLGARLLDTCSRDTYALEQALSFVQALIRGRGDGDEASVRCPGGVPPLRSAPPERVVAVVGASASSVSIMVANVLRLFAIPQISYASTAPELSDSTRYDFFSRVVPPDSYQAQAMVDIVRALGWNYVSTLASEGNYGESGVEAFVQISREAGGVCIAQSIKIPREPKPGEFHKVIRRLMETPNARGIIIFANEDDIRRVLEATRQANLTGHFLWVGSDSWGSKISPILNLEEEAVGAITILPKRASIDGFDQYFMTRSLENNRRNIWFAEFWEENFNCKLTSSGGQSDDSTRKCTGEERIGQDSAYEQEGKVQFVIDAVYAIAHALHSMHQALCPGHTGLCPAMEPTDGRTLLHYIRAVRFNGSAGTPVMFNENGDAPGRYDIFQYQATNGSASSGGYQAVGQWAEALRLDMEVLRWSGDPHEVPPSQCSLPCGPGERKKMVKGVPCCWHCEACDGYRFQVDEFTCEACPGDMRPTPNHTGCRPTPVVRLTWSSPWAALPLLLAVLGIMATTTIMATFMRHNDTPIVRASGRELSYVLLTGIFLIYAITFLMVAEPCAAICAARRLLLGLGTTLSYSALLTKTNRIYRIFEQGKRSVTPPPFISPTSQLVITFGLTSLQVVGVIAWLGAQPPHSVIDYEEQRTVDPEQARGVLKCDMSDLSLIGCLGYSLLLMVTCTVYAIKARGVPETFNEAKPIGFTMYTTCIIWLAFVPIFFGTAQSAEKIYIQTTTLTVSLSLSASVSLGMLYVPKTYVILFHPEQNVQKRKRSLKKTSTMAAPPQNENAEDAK
Metabotropic glutamate receptor 6 (Rattus norvegicus), sequence (P35349 whole entry): as above
Metabotropic glutamate receptor 5, sequence (P31424 whole entry): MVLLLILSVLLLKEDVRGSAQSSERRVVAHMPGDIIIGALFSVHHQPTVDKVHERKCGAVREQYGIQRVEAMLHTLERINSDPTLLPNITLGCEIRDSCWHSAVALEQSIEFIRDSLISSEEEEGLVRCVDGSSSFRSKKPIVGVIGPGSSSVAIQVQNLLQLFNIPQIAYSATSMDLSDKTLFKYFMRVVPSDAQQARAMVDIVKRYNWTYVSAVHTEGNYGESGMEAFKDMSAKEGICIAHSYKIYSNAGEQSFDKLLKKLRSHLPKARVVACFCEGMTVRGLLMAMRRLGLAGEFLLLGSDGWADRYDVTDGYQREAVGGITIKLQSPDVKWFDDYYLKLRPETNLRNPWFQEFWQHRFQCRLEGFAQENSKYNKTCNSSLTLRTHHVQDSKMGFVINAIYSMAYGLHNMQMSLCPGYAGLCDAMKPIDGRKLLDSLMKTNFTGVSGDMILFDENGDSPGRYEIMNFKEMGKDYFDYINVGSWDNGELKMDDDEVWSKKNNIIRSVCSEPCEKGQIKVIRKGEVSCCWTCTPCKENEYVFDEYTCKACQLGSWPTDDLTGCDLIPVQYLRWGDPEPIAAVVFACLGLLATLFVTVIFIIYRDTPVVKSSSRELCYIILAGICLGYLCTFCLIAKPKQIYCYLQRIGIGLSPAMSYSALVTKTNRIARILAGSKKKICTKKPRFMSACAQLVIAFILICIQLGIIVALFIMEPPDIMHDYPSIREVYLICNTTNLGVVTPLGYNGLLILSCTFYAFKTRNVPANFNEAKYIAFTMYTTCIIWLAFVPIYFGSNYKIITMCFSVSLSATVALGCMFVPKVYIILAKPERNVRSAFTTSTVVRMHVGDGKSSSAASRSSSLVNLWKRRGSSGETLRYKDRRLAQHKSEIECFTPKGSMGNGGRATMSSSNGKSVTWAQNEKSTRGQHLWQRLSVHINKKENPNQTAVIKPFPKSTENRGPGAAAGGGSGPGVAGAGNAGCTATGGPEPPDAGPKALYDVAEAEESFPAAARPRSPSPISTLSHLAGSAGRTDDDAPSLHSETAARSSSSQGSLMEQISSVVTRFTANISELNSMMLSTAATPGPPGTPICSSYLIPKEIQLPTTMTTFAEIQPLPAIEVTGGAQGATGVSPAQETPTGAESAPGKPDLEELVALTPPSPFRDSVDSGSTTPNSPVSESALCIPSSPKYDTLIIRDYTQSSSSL
Metabotropic glutamate receptor 3 (Rattus norvegicus), sequence (P31422 23-879 limits assumed): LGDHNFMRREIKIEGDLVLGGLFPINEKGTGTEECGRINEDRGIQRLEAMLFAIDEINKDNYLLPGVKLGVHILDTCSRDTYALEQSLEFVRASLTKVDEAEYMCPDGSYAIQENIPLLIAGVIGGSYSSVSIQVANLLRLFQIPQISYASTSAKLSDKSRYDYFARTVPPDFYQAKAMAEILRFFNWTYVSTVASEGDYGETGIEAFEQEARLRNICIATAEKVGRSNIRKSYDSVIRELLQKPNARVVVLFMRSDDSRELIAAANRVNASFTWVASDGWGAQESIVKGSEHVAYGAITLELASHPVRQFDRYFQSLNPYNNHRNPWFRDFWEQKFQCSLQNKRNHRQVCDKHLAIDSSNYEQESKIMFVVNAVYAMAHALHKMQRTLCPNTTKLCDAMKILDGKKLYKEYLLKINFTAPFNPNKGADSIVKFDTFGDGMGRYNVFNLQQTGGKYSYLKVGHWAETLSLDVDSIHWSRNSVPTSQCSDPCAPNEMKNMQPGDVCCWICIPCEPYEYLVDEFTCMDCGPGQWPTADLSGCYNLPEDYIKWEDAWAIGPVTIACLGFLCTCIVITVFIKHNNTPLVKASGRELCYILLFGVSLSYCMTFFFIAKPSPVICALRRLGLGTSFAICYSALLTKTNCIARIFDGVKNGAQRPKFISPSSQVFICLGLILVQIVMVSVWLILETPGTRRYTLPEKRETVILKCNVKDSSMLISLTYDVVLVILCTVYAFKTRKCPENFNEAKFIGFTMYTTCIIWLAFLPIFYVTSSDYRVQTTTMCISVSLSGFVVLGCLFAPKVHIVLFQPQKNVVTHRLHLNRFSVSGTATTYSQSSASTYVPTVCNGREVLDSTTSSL

SMILES | EC50 [5] | EC50 ([13]; read-out: EC50) | EC50 [14] | Activity [18] | EC50 ([19]; read-out: EC50) | EC50 ([20]; read-out: EC50) | EC50 [21] | Activity [22] | Activity [23] | EC50 ([24]; read-out: EC50) | Activity [25] | Activity [28] | Activity [30] | EC50 ([31]; read-out: EC50) | EC50 [32] | Activity [34] | Activity [35] | further results
N[C@@]1(C(=O)O)CC[C@H]2[C@H](C(=O)O)[C@H]21 | 4.8 µM | – | – | – | – | – | – | – | – | – | – | – | – | – | – | – | – | Cmax [1]: 76 ng/g; half-life [2]: 69 h; Cmax [3]: 14 ng/g; EC50 [4]: 0.027 µM; half-life [6]: 6.8 h; Cmax [7]: 2120 ng/mL
Cl.N[C@H](C(=O)O)[C@H]1[C@H](CC(=O)O)[C@@H]1C(=O)O | 11.5 µM | 0.097 µM | 0.373 µM | inactive | > 30 µM | 0.001 µM | > 30 µM | inactive | inactive | 0.11 µM | inactive | inactive | inactive | 0.28 µM | > 30 µM | inactive | inactive | Kp uu [8]: 0.02; Ratio EC50 [9]: 620; Cmax [10]: 50 ng/mL; half-life [11]: 0.5 h; EC50 [12]: 0.022 µM; EC50 ([13]; read-out: pEC50 (converted)): 0.0355 µM; Cmax [15]: 75 ng/g; Ratio EC50 [16]: 513; Cmax [17]: 583 ng/mL; EC50 ([20]; read-out: pEC50 (converted)): 0.000575 µM; EC50 ([24]; read-out: pEC50 (converted)): 0.0355 µM; Cmax [26]: 5360 ng/mL; Cmax [27]: 86 ng/g; Cmax [29]: 68 ng/g; EC50 ([31]; read-out: pEC50 (converted)): 0.245 µM; EC50 ([33]; read-out: EC50): 0.013 µM; EC50 ([33]; read-out: pEC50 (converted)): 0.0224 µM
N[C@@H](Cn1oc(=O)[nH]c1=O)C(=O)O [QUISQUALATE] | – | – | – | inactive | 0.027 µM | – | – | inactive | inactive | – | inactive | inactive | inactive | – | – | inactive | inactive | EC50 ([19]; read-out: pEC50 (converted)): 0.0407 µM
N[C@@]1(C(=O)O)CO[C@H]2[C@H](C(=O)O)[C@H]21 [LY-379268] | – | – | 0.01 µM | inactive | – | 0.001 µM | – | inactive | inactive | – | inactive | inactive | inactive | – | – | inactive | inactive | –
C[C@@]1(C(=O)O)C[C@H]1[C@H](N)C(=O)O | – | > 30 µM | 1.88 µM | inactive | 12 µM | – | > 30 µM | inactive | inactive | > 30 µM | inactive | inactive | inactive | 2.5 µM | 5.5 µM | inactive | inactive | –
